Like-named read-outs stand apart in the source and are kept apart here.
Key:
[1] = tested on: chronic constriction injury (CCI) of the sciatic nerve; assay: CCI neuropathic pain model, mechanical sensitization; format: in vivo, mouse
[2] = target: native GABAA receptors in membranes derived from spinal cord; assay: [3H]flumazenil competition binding, spinal cord membranes; settings: mouse spinal cord membranes, 1.2 nM [3H]flumazenil, mean ± SD of 3
Outline: (§1)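 Brain or spinal cord from male C57BL/6 mice (25–30 g) was homogenized in 10 mM Tris pH 7.4, 150 mM NaCl with protease inhibitors. Spins at 1000 g then 20,000 g (4°C); the pellet was washed in 10 mM Tris-HCl pH 7.4, 100 mM KCl. About 50 μg protein was incubated with increasing test compound and 1.2 nM [3H]flumazenil, 90 min on ice, then filtered. Nonspecific binding: 10 μM clonazepam. Scintillation counting; 3 independent runs.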

[3] = target: native GABAA receptors in membranes prepared from brain; assay: [3H]flumazenil competition binding, brain membranes; settings: mouse brain membranes, 1.2 nM [3H]flumazenil, mean ± SD of 3
Outline: as §1

[4] = tested on: motor coordination; settings: mouse, in vivo, ip
[5] = Pharmacokinetics of HZ166 in the brain; format: in vivo, mouse; settings: 48 mg / kg i.p.
[6] = tested on: zymosan A induced inflammatory hyperalgesia; assay: Zymosan A model of inflammatory pain, mechanical sensitization; format: in vivo, mouse; settings: 48 hours after zymosan A, 16 mg / kg i.p., 3 hours, n = 6
Outline: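 Zymosan A (0.06 mg in 20 μl 0.9% NaCl) was injected s.c. into the left plantar hindpaw of male mice. After 48 h, test compound 16 mg/kg or vehicle was given i.p. Dynamic von Frey withdrawal thresholds were monitored for 3 h (4–5 readings averaged). AUC used the day-2 pre-drug baseline subtracted. n = 6/group; unpaired t-test.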

[7] = tested on: sedation; settings: at anxiolytic doses; ref Fischer et al., 2010; cited from earlier work
[8] = tested on: α1β3γ2 GABAA receptor; assay: [3H]flumazenil competition binding, L cells α1β3γ2; settings: L cells α1β3γ2, [3H]flumazenil
Outline: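 L(-tk) cells stably expressing α1β3γ2 were grown in DMEM/10% FBS and induced with 1 μM dexamethasone (final), then harvested 3–4 days later. Cells were sonicated in 10 mM Tris-HCl pH 7.4, 100 mM KCl with protease inhibitors; the 100,000 g pellet was used. About 200 μg protein was incubated with increasing test compound and 1.2 nM [3H]flumazenil for 90 min on ice, then filtered. Nonspecific binding: 10 μM clonazepam. 4–5 independent runs.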

[9] = tested on: locomotor activity; assay: Locomotor activity; format: in vivo, mouse
Outline: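 Male mice (7–12 weeks) were tested in the light phase. Sixty min after i.p. test compound (16, 48, 100, 160 mg/kg) or vehicle, each mouse was placed in a 20-cm circular enclosure with 4 photocells. Total photocell interruptions were counted over 1 h. n = 10/group; one-way ANOVA with Scheffe post hoc test.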

[10] = target: α2β3γ2 GABAA receptor (Homo sapiens, UniProt P18507+P47869); assay: [3H]flumazenil competition binding, L cells α2β3γ2; settings: recombinant receptors, α2 versus α1
[11] = tested on: chronic constriction injury (CCI) of the sciatic nerve; assay: CCI neuropathic pain model, heat hyperalgesia; format: in vivo, mouse
Outline: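 Male mice (7–12 weeks) had left sciatic nerve CCI under 2% isoflurane, with three loose chromic gut ligatures. On day 7, test compound 16 mg/kg or vehicle was given i.p. Radiant-heat paw withdrawal latency (plantar test) was taken for 3 h, with 4–5 readings averaged per time point and ipsi/contralateral paws tested alternately. AUC used the pre-drug baseline subtracted. n = 6/group; unpaired t-test.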

[12] = tested on: chronic constriction injury (CCI) of the sciatic nerve; assay: Tolerance development in the CCI model; format: in vivo, mouse; settings: 16 mg / kg i.p. once daily for 9 days, CCI mice, versus chronic vehicle
Outline: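 Starting day 7 after left sciatic CCI, mice got test compound 16 mg/kg or vehicle i.p. once daily for 9 days. On day 10, each group was split to receive acute vehicle or 16 mg/kg i.p. Dynamic von Frey thresholds were followed for 3 h (4–5 readings averaged). %MPE was taken after 3, 5 and 10 days of treatment. n = 6/group.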

[13] = tested on: rat neuropathic pain model; settings: ref Knabl et al., 2008, cited from earlier work; for Analgesic effect during repeated administration (tolerance): once per day for nine days
[14] = tested on: sedation; settings: clinical development stopped; ref Atack et al., 2010; cited from earlier work
[15] = i.p., 60 min recording starting 60 min after injection
[16] = CCI mice day 7, i.p., mechanical sensitization, Hill fit

## CCOC(=O)c1ncn2c1CN(C)C(=O)c1cc(F)ccc1-2 [Flumazenil, flumazenil, reference compound]
[1]; flumazenil 10 mg / kg i.p., HZ166 16 mg / kg
  Effect of flumazenil on the antihyperalgesic effect of HZ166: almost completely reversed

## C#Cc1ccc2c(c1)C(c1ccccn1)=NCc1c(C(=O)OCC)ncn1-2 [HZ166]
[2]
  Ki: […]
[3]
  Ki: […]
[4]
  Doses that did not interfere with rotarod performance: […]
[5]; CCI operated mice
  tmax in brain: […]
[5]; initial elimination phase
  estimated α half-life (brain): […]
[5]; β-phase
  estimated apparent terminal half-life (brain): […]
[6]
  AUC of mechanical PWT: […]
[7]
  Sedation in primates: does not cause sedation
[8]
  Ki: […]
[9]; estimated from locomotor activity, Fig. 6
  estimated ED50 sedation: 97 mg/kg
[9]; [15]
  Motor activity at 16 and 48 mg / kg: did not significantly impair motor activity
  Motor activity at 100 and 160 mg / kg: Significant reduction of activity
[10]
  Affinity to α2-GABAA receptors higher than that to α1-GABAA receptors: about 40%
[1]; CCI mice day 7, i.p., mechanical sensitization, %MPE at 1 h, Hill fit
  ED50 antihyperalgesia: […]
[1]; [16]
  Emax (maximum antihyperalgesic effect, %MPE): […]
[1]; CCI mice, i.p.
  Time of maximum effect on ipsilateral PWT after injection: […]
[1]; CCI mice, i.p., %MPE at 1 h
  Doses with statistically significant antihyperalgesic effects: […]
[1]; CCI mice, i.p., uninjured paw
  PWTs of the contralateral paw: not affected
[11]; CCI mice day 7, 16 mg / kg i.p., 3 hours, n = 6
  AUC of PWL, injured paw: […]
[11]; CCI mice, 16 mg / kg i.p.
  Time of peak effect on PWL after i.p. administration: […]
[12]
  Tolerance development (analgesic activity after chronic treatment): no loss of antihyperalgesic activity

## Cn1ncnc1COc1nn2c(-c3cc(F)ccc3F)nnc2cc1C(C)(C)C [L-838,417]
[13]
  Analgesic effect during repeated administration (tolerance): did not decline
  Antihyperalgesic activity in rat neuropathic pain model: good antihyperalgesic activity

## NCC1(CC(=O)O)CCCCC1 [gabapentin, reference compound]
[4]; male
  Dose causing significant impairment of motor performance in the rotarod test: 90 mg/kg
  Doses that did not interfere with rotarod performance: ≤ 30 mg/kg
[9]; [15]
  Doses with significant reduction in locomotor activity: ≥ 30 mg/kg
[1]; [16]
  Emax (maximum antihyperalgesic effect, %MPE): 84 ± 1.4%
[1]; Mus musculus, ip, read-out: ED50 antihyperalgesia
  ED50: 6.2 ± 0.4 mg/kg

## CN1CC[C@]23c4c5ccc(O)c4O[C@H]2[C@@H](O)C=C[C@H]3[C@H]1C5 [morphine]
[13]
  Analgesic effect during repeated administration (tolerance): complete tolerance developed

## MRK409
[14]
  Sedation in humans: sedative effects in man
